Key:
[1] = Partition coefficient (logP); assay type: physicochemical; conditions: octanol/water
In short: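 Octanol/water log P estimated from log k'w measured by reversed-phase HPLC (Minick method) on a C8 silica column.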

Rattus norvegicus [2] = assay: Tested in vivo for the biodistribution in rat liver at 1 hour after intravenous dose of 100 microCi of drug in 10%ethanol saline; assay type: ADME, organism-based
In short: (§1)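 Immature (25-day-old) female Sprague-Dawley rats, ether-anesthetized, given the fluorine-18-labeled estrogen by femoral vein injection in 10% ethanol saline. […] Other groups were killed by decapitation at 1 or 3 h. Blood and organs were weighed and gamma-counted. Data are % injected dose/g, mean ± SD, typically n = 5 per group.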

Rattus norvegicus [3] = assay: Tested in vivo for the biodistribution in rat uterus/muscle at 1 hour after intravenous dose of 100 microCi of the drug and 15 ug of estradiol; assay type: ADME, organism-based, Muscle tissue
In short: (§2)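 Female Sprague-Dawley rats, 25 days old (~40–53 g), ether-anesthetized, given the 18F-labeled estrogen iv via femoral vein in 10% ethanol saline. […] Others were sacrificed by decapitation at 1 or 3 h. Blood and organs were excised, weighed and gamma counted as % injected dose/g, mean ± SD, typically n = 5 (4–6).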

[4] = target: T1, Estrogen receptor (Rattus norvegicus) (UniProt P06211+Q62986)
[5] = target: T1, Estrogen receptor (Rattus norvegicus); remark: listed apart in the source
Rattus norvegicus [6] = assay: Tested in vivo for the biodistribution in rat uterus at 1 hour after intravenous dose of 100 microCi of drug in 10%ethanol saline; assay type: ADME, organism-based; in short: as §1
Rattus norvegicus [7] = assay: Tested in vivo for the biodistribution in rat ovaries after 3 hours following an intravenous dose of 100 microCi of drug in 10%ethanol saline; assay type: ADME, organism-based, Female gonad; in short: as §1
Rattus norvegicus [8] = assay: Tested in vivo for the biodistribution in rat uterus/muscle after 3 hours following an intravenous dose of 100 microCi of drug in 10%ethanol saline; assay type: ADME, organism-based, Muscle tissue; in short: as §2
Rattus norvegicus [9] = assay: Tested in vivo for the biodistribution in rat fat at 1 hour after intravenous dose of 100 microCi of the drug and 15 ug of estradiol; assay type: ADME, organism-based, Adipose tissue
Rattus norvegicus [10] = assay: Tested in vivo for the biodistribution in rat muscle at 1 hour after intravenous dose of 100 microCi of the drug and 15 ug of estradiol; assay type: ADME, organism-based, Muscle tissue; in short: as §1
Rattus norvegicus [11] = assay: Tested in vivo for the biodistribution in rat kidney at 1 hour after intravenous dose of 100 microCi of drug in 10%ethanol saline; assay type: ADME, organism-based
In short: (§3)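 Ether-anesthetized 25-day-old female Sprague-Dawley rats (~40–53 g) got the [18F] tracer in 10% ethanol saline via femoral vein. Rats were decapitated at 1 or 3 h, and blood and organs were weighed and gamma-counted. Values are % injected dose/g as mean ± SD, n = 5 per time point.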

Rattus norvegicus [12] = assay: Tested in vivo for the biodistribution in rat ovaries at 1 hour after intravenous dose of 100 microCi of the drug and 15 ug of estradiol; assay type: ADME, organism-based, Female gonad; in short: as §1
Rattus norvegicus [13] = assay: Tested in vivo for the biodistribution in rat uterus/blood after 3 hours following an intravenous dose of 100 microCi of drug in 10%ethanol saline; assay type: ADME, organism-based; in short: as §2
Rattus norvegicus [14] = assay: Tested in vivo for the biodistribution in rat uterus/blood at 1 hour after intravenous dose of 100 microCi of the drug and 15 ug of estradiol; assay type: ADME, organism-based; in short: as §2
Rattus norvegicus [15] = assay: Tested in vivo for the biodistribution in rat bone at 1 hour after intravenous dose of 100 microCi of drug in 10%ethanol saline; assay type: ADME, organism-based, Bone element; in short: as §3
Rattus norvegicus [16] = assay: Tested in vivo for the biodistribution in rat kidney at 1 hour after intravenous dose of 100 microCi of the drug and 15 u g of estradiol; assay type: ADME, organism-based
Rattus norvegicus [17] = assay: Tested in vivo for the biodistribution in rat muscle after 3 hours following an intravenous dose of 100 microCi of drug in 10%ethanol saline; assay type: ADME, organism-based, Muscle tissue; in short: as §1
Rattus norvegicus [18] = assay: Tested in vivo for the biodistribution in rat bone after 3 hours following an intravenous dose of 100 microCi of drug in 10%ethanol saline; assay type: ADME, organism-based, Bone element; in short: as §3
Rattus norvegicus [19] = assay: Tested in vivo for the biodistribution in rat uterus at 1 hour after intravenous dose of 100 microCi of the drug and 15 micro g of estradiol; assay type: ADME, organism-based; in short: as §1
[20] = target: T2, Sex hormone-binding globulin (Homo sapiens) (UniProt P04278); assay: Relative binding affinity against sex steroid binding protein (SBP)
T2 sequence (whole entry): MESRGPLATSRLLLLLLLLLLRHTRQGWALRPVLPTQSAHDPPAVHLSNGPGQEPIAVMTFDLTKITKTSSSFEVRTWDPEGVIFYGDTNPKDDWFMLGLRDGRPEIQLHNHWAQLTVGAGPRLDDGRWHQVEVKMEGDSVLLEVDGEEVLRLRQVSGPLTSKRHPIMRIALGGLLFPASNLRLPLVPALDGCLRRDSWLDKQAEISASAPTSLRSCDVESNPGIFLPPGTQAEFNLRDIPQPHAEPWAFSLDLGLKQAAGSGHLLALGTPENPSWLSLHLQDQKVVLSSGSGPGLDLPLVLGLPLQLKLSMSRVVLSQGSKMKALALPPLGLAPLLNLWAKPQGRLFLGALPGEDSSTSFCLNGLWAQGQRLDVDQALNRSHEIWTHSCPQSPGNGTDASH

Rattus norvegicus [21] = assay: Tested in vivo for the biodistribution in rat liver at 1 hour after intravenous dose of 100 microCi of the drug and 15 u g of estradiol; assay type: ADME, organism-based; in short: as §1
Rattus norvegicus [22] = assay: Tested in vivo for the biodistribution in rat liver after 3 hours following an intravenous dose of 100 microCi of drug in 10%ethanol saline; assay type: ADME, organism-based; in short: as §1
[23] = target: T3, Alpha-fetoprotein (Rattus norvegicus) (UniProt P02773); assay: Relative binding affinity for Alphafetoprotein
T3 sequence (whole entry): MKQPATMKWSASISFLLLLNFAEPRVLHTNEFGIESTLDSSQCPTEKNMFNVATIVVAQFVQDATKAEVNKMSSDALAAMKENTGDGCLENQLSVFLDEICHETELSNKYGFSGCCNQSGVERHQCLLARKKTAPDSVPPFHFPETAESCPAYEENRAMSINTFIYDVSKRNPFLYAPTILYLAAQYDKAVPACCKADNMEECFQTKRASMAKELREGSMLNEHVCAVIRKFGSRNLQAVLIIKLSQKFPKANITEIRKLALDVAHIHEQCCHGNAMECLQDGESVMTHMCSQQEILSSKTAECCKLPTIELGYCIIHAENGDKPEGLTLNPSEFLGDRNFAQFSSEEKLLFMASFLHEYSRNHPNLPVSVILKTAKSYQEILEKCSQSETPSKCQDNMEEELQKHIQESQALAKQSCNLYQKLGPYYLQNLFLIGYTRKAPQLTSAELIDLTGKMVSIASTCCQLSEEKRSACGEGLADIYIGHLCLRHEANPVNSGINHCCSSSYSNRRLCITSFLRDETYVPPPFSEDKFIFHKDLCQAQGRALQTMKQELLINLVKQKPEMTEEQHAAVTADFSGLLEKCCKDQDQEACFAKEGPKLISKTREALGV

Rattus norvegicus [24] = assay: Tested in vivo for the biodistribution in blood of female rat at 1 hour after intravenous dose of 100 microCi of drug in 10%ethanol saline; assay type: ADME, organism-based; in short: as §3
Rattus norvegicus [25] = assay: Tested in vivo for the biodistribution in rat fat at 1 hour after intravenous dose of 100 microCi of drug in 10%ethanol saline; assay type: ADME, organism-based, Adipose tissue; in short: as §3
Rattus norvegicus [26] = assay: Tested in vivo for the biodistribution in blood of female rat at 1 hour after intravenous dose of 100 microCi of the drug and 15 u g of estradiol; assay type: ADME, organism-based
Rattus norvegicus [27] = assay: Tested in vivo for the biodistribution in rat ovaries at 1 hour after intravenous dose of 100 microCi of drug in 10%ethanol saline; assay type: ADME, organism-based, Female gonad; in short: as §1
Rattus norvegicus [28] = assay: Tested in vivo for the biodistribution in rat kidney after 3 hours following an intravenous dose of 100 microCi of drug in 10%ethanol saline; assay type: ADME, organism-based; in short: as §3
Rattus norvegicus [29] = assay: Tested in vivo for the biodistribution in blood of female rat after 3 hours following an intravenous dose of 100 microCi of drug in 10%ethanol saline; assay type: ADME, organism-based; in short: as §3
Rattus norvegicus [30] = assay: Tested in vivo for the biodistribution in rat muscle at 1 hour after intravenous dose of 100 microCi of drug in 10%ethanol saline; assay type: ADME, organism-based, Muscle tissue; in short: as §1
Rattus norvegicus [31] = assay: Tested in vivo for the biodistribution in rat uterus/muscle at 1 hour after intravenous dose of 100 microCi of drug in 10%ethanol saline; assay type: ADME, organism-based, Muscle tissue; in short: as §2
Rattus norvegicus [32] = assay: Tested in vivo for the biodistribution in rat fat after 3 hours following an intravenous dose of 100 microCi of drug in 10%ethanol saline; assay type: ADME, organism-based, Adipose tissue; in short: as §3
Rattus norvegicus [33] = assay: Tested in vivo for the biodistribution in rat uterus/blood at 1 hour after intravenous dose of 100 microCi of drug in 10%ethanol saline; assay type: ADME, organism-based; in short: as §2
Rattus norvegicus [34] = assay: Tested in vivo for the biodistribution in rat uterus after 3 hours following an intravenous dose of 100 microCi of drug in 10%ethanol saline; assay type: ADME, organism-based; in short: as §1
Rattus norvegicus [35] = assay: Tested in vivo for the biodistribution in rat bone at 1 hour after intravenous dose of 100 microCi of the drug and 15 ug of estradiol; assay type: ADME, organism-based, Bone element

logP [1]: 3.3
Injected (Rattus norvegicus [2]): 2.249%
Injected (Rattus norvegicus [3]): 2.424%
BSI [4]: 27
NSB [5]: 1.04
Injected (Rattus norvegicus [6]): 7.466%
Injected (Rattus norvegicus [7]): 1.274%
Injected (Rattus norvegicus [8]): 32.37%
Injected (Rattus norvegicus [9]): 0.206%
Injected (Rattus norvegicus [10]): 0.22%
Injected (Rattus norvegicus [11]): 0.906%
Injected (Rattus norvegicus [12]): 0.863%
Injected (Rattus norvegicus [13]): 12.21%
Injected (Rattus norvegicus [14]): 0.92%
Injected (Rattus norvegicus [15]): 0.608%
Injected (Rattus norvegicus [16]): 0.752%
Injected (Rattus norvegicus [17]): 0.133%
Injected (Rattus norvegicus [18]): 0.557%
Injected (Rattus norvegicus [19]): 0.533%
relative binding affinity (RBA) [20]: 0.589
Injected (Rattus norvegicus [21]): 2.412%
Injected (Rattus norvegicus [22]): 2.204%
relative binding affinity (RBA) [23]: 22
Injected (Rattus norvegicus [24]): 0.449%
Injected (Rattus norvegicus [25]): 0.337%
Injected (Rattus norvegicus [26]): 0.576%
Injected (Rattus norvegicus [27]): 2.159%
Injected (Rattus norvegicus [28]): 0.376%
Injected (Rattus norvegicus [29]): 0.358%
Injected (Rattus norvegicus [30]): 0.307%
Injected (Rattus norvegicus [31]): 24.42%
Injected (Rattus norvegicus [32]): 0.122%
Injected (Rattus norvegicus [33]): 16.87%
Injected (Rattus norvegicus [34]): 4.31%
Injected (Rattus norvegicus [35]): 0.635%
Compound: C#C[C@]1(O)[C@@H](F)C[C@H]2[C@@H]3CCc4cc(O)ccc4[C@H]3CC[C@@]21C
